The list is not random: actives were taken first. Their share in the collection is about 2.4%.
Rtt109 HAT inh = C. albicans Rtt109 histone acetyltransferase inhibition; purified Rtt109/Vps75, ThioGlo CoA-SH fluorescence, 4 h; inhibition, % at 34.9 µM; 330,000 compounds, 0.16% hits;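 active = inhibition of at least 50% in every replicate; inconclusive = best replicate reaches 50% inhibition but some replicates fall short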
Target sequence (Q5AAJ8 whole entry, looked up): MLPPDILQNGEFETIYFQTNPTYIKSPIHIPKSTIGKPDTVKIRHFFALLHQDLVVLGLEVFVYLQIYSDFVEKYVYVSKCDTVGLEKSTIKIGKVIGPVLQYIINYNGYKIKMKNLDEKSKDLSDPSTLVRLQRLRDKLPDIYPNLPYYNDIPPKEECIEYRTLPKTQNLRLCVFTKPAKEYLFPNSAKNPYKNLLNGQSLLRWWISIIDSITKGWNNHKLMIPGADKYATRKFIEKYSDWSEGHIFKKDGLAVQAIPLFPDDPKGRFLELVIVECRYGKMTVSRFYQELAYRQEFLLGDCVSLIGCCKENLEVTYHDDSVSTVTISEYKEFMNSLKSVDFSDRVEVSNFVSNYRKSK
miR122 inh = inhibitors of miR-122 in Huh7 cells; Huh7 miR-122 Renilla luciferase sensor, 48 h; neutral wells = 0, positive control = 100; activation (reporter increase), % at 12.5 µM; 340,000 compounds, 0.3% hits; AID 602342;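 active = mean replicate activation score at least 90 and every replicate individually at or above 90; inconclusive = only one of the two criteria met; inactive = neither criterion met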;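 note: higher luciferase means less miR-122 activity so hits act as miR-122 inhibitors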
HIV Env fusion = HIV envelope-mediated fusion inhibition. HeLa-JRFL Env/CEM21 cell fusion, luciferase. inhibition, % at 12.3 µM. 360,000 compounds, 1.1% hits;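 active = mean replicate inhibition score of at least 50 and every replicate individually at or above 50; inconclusive = only one of the two criteria met; inactive = mean below 50 and not all replicates reaching 50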
dFosB activator = mouse delta FosB homodimer activation. activation, % at 25 µM. 340,000 compounds, 0.99% hits. purified delta FosB, TAMRA-CDK5 oligo fluorescence polarization; percent of positive-control signal above neutral wells. P13346;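 active = mean activation above about 17%, with every replicate also reaching it, limit read from the data, passing the limit was not always enough; inconclusive = only one of the two conditions met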
Target sequence (P13346 whole entry, looked up): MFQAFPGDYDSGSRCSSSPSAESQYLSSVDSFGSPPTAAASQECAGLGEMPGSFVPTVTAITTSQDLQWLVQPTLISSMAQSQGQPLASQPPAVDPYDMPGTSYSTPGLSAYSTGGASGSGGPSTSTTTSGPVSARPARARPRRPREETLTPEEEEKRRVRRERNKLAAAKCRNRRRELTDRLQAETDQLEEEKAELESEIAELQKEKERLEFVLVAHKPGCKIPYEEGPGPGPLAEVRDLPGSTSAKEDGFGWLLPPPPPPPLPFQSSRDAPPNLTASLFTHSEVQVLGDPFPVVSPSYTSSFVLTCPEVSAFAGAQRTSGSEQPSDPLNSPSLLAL
Cneo AK release = Cryptococcus neoformans lysis via adenylate kinase release; 360,000 compounds, 0.2% hits; lysis activity, % at 15 µM; C. neoformans lysis, adenylate kinase release luminescence, 4 h; normalised: neutral wells 0, clomiphene wells 100;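 active = mean lysis activity across replicates of at least 80%, whatever share of replicates individually reach that level; inactive = mean lysis activity below 80%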
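Assay system: C. neoformans cells. Amount: yeast cell density of 5 × 10^6 cells/mL. Technique: AK luminescence. Buffer or medium: YPD. Times: static 4 h at 37 °C with compound, 1 h detection. Dosing: single-point compound dose. Read-out: lysis from increased AK signal.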
INS-1E GSIS act = GLuc luminescence reporter in INS-1E cells, primary screen for activators of glucose-dependent secretion of insulin. INS-1E GLuc reporter insulin secretion, 2-3 h. 370,000 compounds, 0.61% hits. AID 743287. activation, % at 16.6 µM;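 active = lowest replicate activation of at least 40%, so every replicate reaches that level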
Of the large screens only hits and unclear results are named; the others gave an inactive call; [ ] = another dose, or the depositor's remark.

O=C(N/N=C/c1cccc([N+](=O)[O-])c1)c1cc(-c2ccc3c4c(cccc24)CC3)n[nH]1	none
C[C@H](CO)N1C[C@H](C)[C@@H](CN(C)Cc2ccc(C(=O)Nc3ccccc3N)cc2)Oc2c(NC(=O)c3nc4ccccc4s3)cccc2C1=O	none (no result: Rtt109 HAT inh, HIV Env fusion, dFosB activator)
O=C1NC(=S)SC1=Cc1cccs1	none
CC(C)C[C@@H](COCc1cccc(C(F)(F)F)c1)N1CCN(C(=O)c2ccc(C(F)(F)F)cc2)CCC1=O	HIV Env fusion 62 (no result: Rtt109 HAT inh, miR122 inh, dFosB activator, Cneo AK release)
O=C(C=P(c1ccccc1)(c1ccccc1)c1ccccc1)c1ccccc1-c1ccccc1C(=O)C=P(c1ccccc1)(c1ccccc1)c1ccccc1	dFosB activator 36.4 (no result: miR122 inh, Cneo AK release)
CNC[C@@H]1Oc2cc(-c3ccccc3F)ccc2S(=O)(=O)N([C@@H](C)CO)C[C@@H]1C	none (no result: Rtt109 HAT inh, dFosB activator, Cneo AK release)
C[C@@H]1CN([C@H](C)CO)C(=O)Cc2cc(NC(=O)Cc3ccccc3)ccc2O[C@@H]1CN(C)S(=O)(=O)c1cn(C)cn1	none (no result: Rtt109 HAT inh, dFosB activator)
O=C(c1ccccn1)N1C[C@H]2[C@@H](c3ccccc31)[C@@H](CO)N2CC1CCCC1	none (no result: Rtt109 HAT inh, miR122 inh, HIV Env fusion, dFosB activator, Cneo AK release)
Cc1ccc2nc(SCC(=O)NCc3cccs3)c(C#N)cc2c1	INS-1E GSIS act 54
CN(C)CC(=O)N[C@H]1CC[C@H](CC(=O)O)O[C@@H]1CO	none (no result: Rtt109 HAT inh, miR122 inh, HIV Env fusion, dFosB activator, Cneo AK release)
CCOCCOC(=O)c1[nH]c2c(c1C)C(=O)CC(c1ccccc1)C2 (stereo not given)	none
COc1ccc(NC(=O)c2c(N)no[n+]2[O-])c(OC)c1	none (no result: miR122 inh, Cneo AK release)
CC(C)OCC(O)CN1CCC(Cc2ccccc2)CC1 (stereo not given)	INS-1E GSIS act 44
C[C@@H]1CN([C@@H](C)CO)C(=O)c2cc(-c3ccc(C#N)cc3)cnc2O[C@@H]1CN(C)C(=O)Nc1ccc(F)cc1	Cneo AK release 92 (no result: Rtt109 HAT inh, dFosB activator)
COc1cc(C(=O)N/N=C/c2cc([N+](=O)[O-])cs2)cc(OC)c1OC	none (no result: miR122 inh, HIV Env fusion, Cneo AK release)
O=C(Nc1ccc(N2CCCC2)cc1)c1cc(Cl)ccc1Cl	dFosB activator 135
CC(C)NC(=O)N(C)C[C@H]1Oc2ccc(N(C)C)cc2CC(=O)N(C)C[C@H]1C	none (no result: Rtt109 HAT inh, miR122 inh, HIV Env fusion, dFosB activator, Cneo AK release)
Cc1cccc(COCC(Cc2ccccc2)N2CCN(C(=O)c3cccc(Cl)c3)CCC2=O)c1 (stereo not given)	HIV Env fusion 66.2
CC1(C(=O)NCc2ccc3c(c2)OCO3)CCN1Cc1csc2ccccc12 (stereo not given)	HIV Env fusion 98.3 (no result: Rtt109 HAT inh, dFosB activator)
CC(=O)c1c(C)[nH]c(C(=O)NCc2ccccc2Cl)c1C	none (no result: INS-1E GSIS act)
COc1cc(C(=O)CCN2CCC(c3ccccc3)C2)cc(OC)c1OC (stereo not given)	Rtt109 HAT inh 95 (no result: HIV Env fusion)
CN(C)CC(=O)N1[C@@H](CO)[C@@H](c2ccccc2)C12CN(C(=O)c1ccccc1)C2	none (no result: Rtt109 HAT inh, miR122 inh, HIV Env fusion, dFosB activator, Cneo AK release)
CCOc1ccc(N(CC(=O)N2CCc3ccccc32)S(=O)(=O)c2c(C)noc2C)cc1	none
O=C(Nc1ccc(F)cc1)c1cccnc1Oc1ccccc1	INS-1E GSIS act 89
COc1ccc(CN(C)C[C@H]2OCCCC[C@@H](C)Oc3ccc(NS(=O)(=O)c4ccc(C)cc4)cc3C(=O)N([C@@H](C)CO)C[C@@H]2C)cc1	none (no result: Rtt109 HAT inh, dFosB activator)
O=C(Nc1cccc(S(=O)(=O)Nc2ccc(Cl)cc2)c1)c1ccc(Cl)nc1	HIV Env fusion 56 (no result: miR122 inh, Cneo AK release)
Cc1ccc(C(=O)n2nnc3ccccc32)cc1[N+](=O)[O-]	Cneo AK release 91
Cc1ccc(S(=O)(=O)N2CCOCC2)cc1NC(=O)COC(=O)/C=C/c1ccc(F)cc1	dFosB activator 81 (no result: miR122 inh, Cneo AK release, INS-1E GSIS act)
COc1ccc2c(c1)[nH]c1c(=O)n(/N=C/c3ccc(OC)c(COc4ccccn4)c3)cnc12	none
O=C(C[C@@H]1C[C@@H]2c3cc(NC(=O)c4ccc5c(c4)OCO5)ccc3O[C@@H]2[C@@H](CO)O1)NCc1ccc(Oc2ccccc2)cc1	HIV Env fusion 71[16.7 µM] (no result: Rtt109 HAT inh, dFosB activator)
OC(COc1ccc(Br)cc1)CN1CCC(Cc2ccccc2)CC1 (stereo not given)	none
C[C@@H]1CN([C@@H](C)CO)S(=O)(=O)c2ccc(C#Cc3ccc(F)cc3)cc2O[C@H]1CN(C)C(=O)CN(C)C	none (no result: Rtt109 HAT inh, dFosB activator)
COc1ccc(C(C(=O)NC(C)(C)C)N(Cc2ccccc2)C(=O)CCC(=O)Nc2cc(C)on2)cc1 (stereo not given)	none (no result: miR122 inh, Cneo AK release)
Cc1ccc2cc(C#N)c(SCC(=O)NNC(=O)Cc3ccccc3)nc2c1	INS-1E GSIS act 127
Cc1cc(C(=O)N2CCCC(CNS(=O)(=O)c3cccs3)C2)nn1C (stereo not given)	none (no result: miR122 inh, Cneo AK release, INS-1E GSIS act)
CCCCc1cc(=O)oc2cc(OCc3nn[nH]n3)ccc12	none (no result: Cneo AK release, INS-1E GSIS act)
CC=Cc1ccc2n(c1=O)C[C@H]1[C@H](CO)[C@@H](C(=O)NCCN3CCCC3)N(C(=O)NC(C)C)[C@@H]21 (mixture of isomers)	none (no result: Rtt109 HAT inh, miR122 inh, dFosB activator)
CCC(=O)N1CC[C@@H]2[C@H]1c1cc(-c3cccc(OC)c3)ccc1N(C)[C@@H]2CO	none (no result: Rtt109 HAT inh, HIV Env fusion, dFosB activator)
CCOc1ncccc1C(=O)OCC(=O)NCCc1ccc(S(N)(=O)=O)cc1	INS-1E GSIS act 40 (no result: miR122 inh)
CCC(=O)Nc1sc(Cc2ccc3c(c2)OCO3)c(C)c1C(N)=O	INS-1E GSIS act 66.9 (no result: miR122 inh, Cneo AK release)
Cc1ccc(OCC(=O)N/N=C\c2ccc(C)o2)c([N+](=O)[O-])c1	none (no result: miR122 inh, Cneo AK release)
OCCCn1c(CCNc2nc(-c3ccc(F)cc3)cs2)nc2cc(C(F)(F)F)ccc21	HIV Env fusion 72
O=C(Nc1ccc(N2CCCC2)cc1)c1ccc(Br)cc1	dFosB activator 59 (no result: INS-1E GSIS act)
CO[C@@H]1CN(C)C(=O)c2ccc(NC(=O)c3cccc(Oc4ccccc4)c3)cc2OC[C@H](C)NC[C@H]1C	none (no result: Rtt109 HAT inh, miR122 inh, dFosB activator, Cneo AK release)
COc1ccc([C@H]2CC(=O)C=C(c3ccc(F)cc3OCc3ccccc3)C2)cc1OC	HIV Env fusion 72 (no result: INS-1E GSIS act)
COc1ccc(NC(=O)c2cccc(S(=O)(=O)Nc3ccc(Br)cc3)c2)cn1	miR122 inh 103 (no result: Cneo AK release)
Cc1ccc(Oc2ncc(-c3ccc(Cl)cc3)cn2)cc1	INS-1E GSIS act 46 (no result: HIV Env fusion)
O=C(C[C@@H]1CC[C@@H](NS(=O)(=O)c2cccc(F)c2)[C@@H](CO)O1)N1CCCCC1	none (no result: Rtt109 HAT inh, miR122 inh, dFosB activator)
CS(=O)(=O)c1ccc(Cl)c(NC(=O)COC(=O)Cc2c[nH]c3ccccc23)c1	INS-1E GSIS act 52 (no result: HIV Env fusion)
COCC(=O)N1C[C@@H](C)[C@H](OC)CN(C)C(=O)c2cc(NC(=O)c3ccc(OC)cc3)ccc2OC[C@@H]1C	none (no result: Rtt109 HAT inh, dFosB activator)
Cc1ccc(S(=O)(=O)N(C)c2ccc(OC(=O)CN3C(=O)NC4(CCCC4)C3=O)cc2)cc1	none (no result: miR122 inh)
